Data reported in ChEMBL document CHEMBL1124953, “Orally effective acid prodrugs of the beta-lactamase inhibitor sulbactam” (J Med Chem, 1990).

Experiments:
[1] = Maximum Concentration of the compound.; assay type: ADME, organism-based; conditions: in vivo
Summary of the method: (§1)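 Male outbred CD rats (70-90 g), five per prodrug, given 10 mg/kg orally in CMC diluent. Orbital plexus blood into heparinized tubes, plasma sampled over 4 h. Plasma sulbactam quantified by synergistic agar-well bioassay: Pasteurella hemolytica (ATCC 43823) in Mueller-Hinton agar with ampicillin and triphenyltetrazolium chloride, 18 h at 37 °C. Standard curve 10-0.1 μg/mL in rat plasma, zone-size regression. AUC and Cmax from concentration-time plot.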

[2] = Area under curve (AUC) was determined; assay type: ADME; parameters: concentration or dose not given beside the values; summary of the method: as §1

Cmax [1] | AUC [2] | SMILES
8200 ng/mL | 10000 ng·h/mL | CC1(C)[C@H](C(=O)OCOC(=O)CCCC(=O)O)N2C(=O)C[C@H]2S1(=O)=O
6200 ng/mL | 8500 ng·h/mL | CC(C)(C)C(=O)OCOC(=O)[C@@H]1N2C(=O)C[C@H]2S(=O)(=O)C1(C)C [SULBACTAM PIVOXIL]
2000 ng/mL | 3500 ng·h/mL | CC1(C)[C@H](C(=O)OCOC(=O)CC(=O)O)N2C(=O)C[C@H]2S1(=O)=O

Further lines, the compound ahead of its results:

SMILES | Cmax [1] | AUC [2]
CC1(C)[C@H](C(=O)OCOC(=O)CCCCC(=O)OCc2ccccc2)N2C(=O)C[C@H]2S1(=O)=O | 1600 ng/mL | 2300 ng·h/mL
CC(C)(C(=O)O)C(=O)OCOC(=O)[C@@H]1N2C(=O)C[C@H]2S(=O)(=O)C1(C)C | 3900 ng/mL | 6200 ng·h/mL
CC1(C)[C@H](C(=O)O)N2C(=O)C[C@H]2S1(=O)=O [SULBACTAM] | 700 ng/mL | 1400 ng·h/mL
CC1(C)[C@H](C(=O)OCOC(=O)CCCCC(=O)O)N2C(=O)C[C@H]2S1(=O)=O | 5200 ng/mL | 7500 ng·h/mL
